# NR2E3 ag-1: human photoreceptor-specific nuclear receptor agonism | hit rate 0.35% among 360,000 | inhibition of corepressor binding, % at 3.98 µM | Q9Y5X4 | CHO-S Gal4-NCOR/VP16-NR2E3 two-hybrid, luciferase;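 active = inhibition above the mean of all tested compounds plus 3 SD, cut at about 70% in these data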;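 note: higher means lower luciferase signal from less NR2E3 corepressor binding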
# GalR3 antag: blocks the human galanin receptor 3. O60755. HEK293 GalR3-CNG cAMP membrane potential fluorescence; galR3 body fused to GalR1 C-terminus. inhibition, % at 3 µM. hit rate 0.44% among 360,000. AID 651719;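 active = inhibition above the screen-wide average plus 3 SD, cut at about 13% in these data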;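 note: forskolin and galanin both at EC90 stimulate the cells; cAMP rise reported by CNG channel membrane potential dye signal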
# Target sequence (O60755 1-299 limits assumed): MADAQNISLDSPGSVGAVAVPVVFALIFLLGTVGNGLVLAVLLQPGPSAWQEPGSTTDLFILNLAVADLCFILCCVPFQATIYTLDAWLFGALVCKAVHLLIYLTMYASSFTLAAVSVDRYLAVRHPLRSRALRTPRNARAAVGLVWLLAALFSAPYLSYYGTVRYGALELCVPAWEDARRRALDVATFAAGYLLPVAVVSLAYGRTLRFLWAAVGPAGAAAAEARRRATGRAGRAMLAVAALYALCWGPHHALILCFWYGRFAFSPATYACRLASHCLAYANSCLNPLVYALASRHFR
# NR2F2 inh: NR2F2 (human) inhibition, primary screen. HEK293T NGFI-A luciferase reporter, luminescence. hit rate 0.7% among 370,000. inhibition, % at 8.6 µM. P24468. AID 686940;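 active = inhibition above a per-plate cutoff, mean inhibition of test wells between control levels plus 3 SD, cut at about 38% in these data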;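 note: cells cotransfected with COUP-TFII expression vector driving the NGFI-A reporter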
# Target sequence (P24468 whole entry, looked up): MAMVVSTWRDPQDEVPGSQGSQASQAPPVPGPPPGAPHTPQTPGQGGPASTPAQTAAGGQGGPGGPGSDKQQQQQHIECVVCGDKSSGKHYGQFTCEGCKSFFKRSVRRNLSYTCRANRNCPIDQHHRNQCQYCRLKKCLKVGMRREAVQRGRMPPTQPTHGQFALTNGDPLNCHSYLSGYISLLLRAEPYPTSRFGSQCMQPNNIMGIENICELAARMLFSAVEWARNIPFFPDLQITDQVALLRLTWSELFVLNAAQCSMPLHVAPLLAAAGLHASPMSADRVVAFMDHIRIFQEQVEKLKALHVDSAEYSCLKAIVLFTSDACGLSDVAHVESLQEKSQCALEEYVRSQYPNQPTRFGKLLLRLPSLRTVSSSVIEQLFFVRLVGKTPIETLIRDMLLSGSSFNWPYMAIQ
# NR2E3 ag-2: agonists of human nuclear receptor NR2E3 | Q9Y5X4 | GST-NR2E3/biotin-RetCOR TR-FRET, 1536-well | inhibition of corepressor binding, % at 4.78 µM | hit rate 0.12% among 320,000;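 active = percent inhibition above the cutoff of mean plus 3 SD of all tested compounds, set per screening campaign, cut at about 20% in these data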
#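 Test system – NR2E3–RetCOR corepressor complex · Quantity – NR2E3 fusion 1.35 nM · Buffer or medium – Tris pH 7.5 · Incubation – Compound–protein incubation for 5 h at 4 °C · Technique – TR-FRET, Eu(K)-anti-GST donor, streptavidin-D2 acceptor, ex 340, em 617/671 nm · Evaluation – percent inhibition of 671/617 nm emission ratio versus biotin and DMSO controls · Plate – 1536-well format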
# SMARCA2 act: activators of SMARCA2 function; MG213 cells, MMTV-luciferase reporter, dexamethasone, overnight; activation, % at 9.1 µM; hit rate 1% among 370,000; in the data active = activation above about 7.8%
# NR2E3 ag conf: NR2E3 agonism confirmed in two-hybrid assay | shares compounds with NR2E3 ag-1 | CHO-S mammalian two-hybrid NR2E3-NCOR, luciferase luminescence | inhibition, % at 3.98 µM | hit rate 51% among 2,300;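 active = average inhibition above a cutoff equal to the mean inhibition of all tested compounds plus one SD, cut at about 70% in these data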
# GAL4-VP16 luc: reduces GAL4-VP16 reporter signal in NR2E3 counterscreen | CHO-S GAL4-VP16 luciferase reporter, luminescence | inhibition, % at 3.98 µM | AID 624379 | shares compounds with NR2E3 ag-1 | hit rate 29% among 2,300;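 active = mean inhibition above a cutoff equal to the average over all tested compounds plus one standard deviation, cut at about 70% in these data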;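 note: luciferase from a UAS reporter driven by GAL4-VP16 transactivation; higher means less reporter light so more repression of VP16 activity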
# GalR3 conf: confirmation of human galanin receptor 3 antagonists | shares compounds with GalR3 antag | HEK293 GalR3 CNG cAMP biosensor, membrane potential fluorescence; galR3 fused to GalR1 carboxy tail; challenged with forskolin and galanin at EC90 | inhibition, % at 3 µM | hit rate 59% among 1,600 | AID 652245;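 active = inhibition above the primary screen's cutoff, the mean inhibition of all screened compounds plus 3 SD, cut at about 13% in these data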
# HEK-CNG parental: acts as nonspecific agonist in parental HEK-CNG cells | HEK293-CNG parental cells, cAMP membrane potential fluorescence; normalised: DMSO wells 0%, forskolin wells 100% | shares compounds with GalR3 antag | activation, % at 3 µM | hit rate 10% among 1,600; in the data active = activation above about 1.3%
# VP16 Luc counter: VP16 inhibition counter-screen for COUP-TFII | shares compounds with NR2F2 inh | HEK293 Gal4-VP16 luciferase reporter, luminescence | inhibition, % at 8.5 µM | hit rate 25% among 2,500; in the data active = inhibition above about 13%
# NR2F2 inh conf: confirmation of human COUP-TFII (NR2F2) inhibitors; shares compounds with NR2F2 inh; HEK293 NGFI-A luciferase reporter, luminescence; inhibition, % at 8.5 µM; hit rate 45% among 2,500; AID 687008;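 active = mean inhibition over three repeats above a set limit taken from the earlier primary screen, cut at about 38% in these data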
# Numbers stand for hits; – = inactive; · = no result given. An excerpt weighted towards active compounds, which were near 2.2% of everything screened.
SMILES,NR2E3 ag-1,GalR3 antag,NR2F2 inh,NR2E3 ag-2,SMARCA2 act,NR2E3 ag conf,GAL4-VP16 luc,VP16 Luc counter,NR2F2 inh conf,others
CN(C)S(=O)(=O)c1cccc(C(=O)N/N=C\c2cccc(C#N)c2)c1,·,·,–,·,–,·,·,·,·,
CC(=O)Nc1ccc(SCC(=O)c2cc(C)n(Cc3cccs3)c2C)cc1,–,–,67,–,–,–,–,–,73,
CNC(=O)c1cc(Oc2ccc(NC(=O)Nc3ccc(Cl)c(C(F)(F)F)c3)cc2)ccn1,92.1,–,71.5,–,–,98.9,81.3,15.1,48.4,
Nc1ncnc2c(C3OC(CO)C(O)C3O)scc12 (centres undefined),100,61,67,·,–,97,96,22,–,GalR3 conf=47;HEK-CNG parental=–
Cc1ccc(C(=O)C2CCN(C(=O)c3ccc(C)cc3)CC2)cc1,–,–,–,–,–,–,–,·,·,
COCO[C@@H]1CC(CO)=C[C@H]2OCO[C@H]21,·,·,–,·,·,·,·,·,·,
O=C(CCCN1C(=O)S/C(=C\c2ccccc2)C1=O)NNC(=O)c1ccccc1O,–,–,61.1,–,–,–,–,82.3,86.7,
O=c1c2ccccc2sc2ccc(C#CC3(O)CCCCC3)cc12,99,–,96,–,–,85,73,90,105,
O=C(C=Cc1ccccc1)c1cccs1,–,–,–,·,–,·,·,·,·,
CC(=NNc1nc2ccccc2s1)c1ccncn1,–,–,–,·,–,–,–,·,·,
Cc1ccc(C)c(N2CCN(C(=O)c3cc4c(C)nc5ccccc5c4o3)CC2)c1,–,–,–,–,–,·,·,·,·,
COC(=O)c1ccc(N2CCN(CC(=O)c3ccc(-c4ccccc4)cc3)CC2)c([N+](=O)[O-])c1,–,·,–,–,–,·,·,·,·,GalR3 conf=–;HEK-CNG parental=–
O=C(Nc1ccc2c(c1)OCCO2)NC1CCCCC1,–,·,–,–,–,·,·,·,·,GalR3 conf=–;HEK-CNG parental=–
Cc1cc(C(=O)COc2ccccc2C(N)=O)c(C)n1CC1CCCO1 (centres undefined),–,–,56.6,–,–,90.1,–,–,39.3,
CCN(CC)C(=O)c1oc2ccc(S(=O)(=O)N3CC(C)CC(C)C3)cc2c1C (centres undefined),93.5,–,51.2,–,–,91.4,72.5,–,48.6,
Cc1ccc(CNC(=O)c2cc3c(C)nc4ccccc4c3o2)cc1,86.1,·,47.8,–,–,92.7,78.3,–,–,
CCCn1c(CNc2ccc(Br)cc2)nc2ccccc21,–,·,–,–,–,–,–,·,·,
Cc1ccc(-n2c(C)cc(C(=O)NS(=O)(=O)c3ccc(C)cc3)c2C)cc1,–,–,–,–,–,·,·,·,·,
COCCn1c(C)cc(C2=NNC(=Nc3ccccc3F)SC2)c1C,88.0,–,90.0,–,–,–,–,35.7,80.5,
O=C(NCCc1ccccc1)c1ccc2c(c1)OCCCO2,87.4,–,88.0,–,–,–,–,71.9,90.8,
NC(=O)c1nnn(Cc2cc(Cl)c(C(=O)c3ccc(Cl)cc3)c(Cl)c2)c1N,91.5,96.7,55.5,·,–,96.0,82.3,–,53.8,GalR3 conf=120.2;HEK-CNG parental=–
COc1ccccc1CNS(=O)(=O)c1ccc(-c2cnc(C3CC3)o2)cc1,–,–,–,–,–,–,–,·,·,
Cc1cc(NC(=O)Cc2ccccc2)c2ccccc2n1,–,13.0,58.4,–,–,87.2,–,–,39.1,GalR3 conf=64.8;HEK-CNG parental=–
COc1cc2c(c(OC)c1)[C@H](/C=C/c1ccccc1)[C@@H]([C@H](O)CO)OC2,·,·,–,·,–,·,·,·,·,
CCCN(CCC)S(=O)(=O)c1ccc(C(=O)Nc2nnc(CSC)o2)cc1,–,–,–,–,–,–,–,·,·,
SMILES,NR2E3 ag-1,GalR3 antag,NR2F2 inh,NR2E3 ag-2,SMARCA2 act,NR2E3 ag conf,GAL4-VP16 luc,VP16 Luc counter,NR2F2 inh conf,others
O=C(Nc1ccc(-c2csc(-c3ccccc3)n2)cc1)c1ccccc1Cl,–,–,–,–,–,·,·,·,·,
CCOC(=O)N1CCN(C(=O)CSCc2ccc(Br)cc2)CC1,–,·,–,–,–,·,·,·,·,GalR3 conf=–;HEK-CNG parental=–
COc1ccc(/C=C/c2cc(C(F)(F)F)[nH]c(=O)n2)cc1OC,–,–,–,–,–,–,–,·,·,
CC(=O)NC1CCCCN(C(C)C)C1=O (centres undefined),·,·,–,·,–,·,·,·,·,
O=S(=O)(NCC1CCCO1)c1ccc(-c2ccc(S(=O)(=O)NCC3CCCO3)cc2)cc1 (centres undefined),–,96.7,67.5,–,–,92.2,73.0,–,64.5,GalR3 conf=106.4;HEK-CNG parental=–
CC1CC(C)C(=NNC(N)=O)C(C(O)CC2CCC(=O)NC2=O)C1 (centres undefined),102,–,82,·,–,85,–,–,–,
COc1ccc(NS(=O)(=O)c2cccc(NC(=O)c3ccc(Cl)nc3)c2)cc1,82.6,82.2,75.2,–,–,83.9,77.8,–,65.9,GalR3 conf=96.5;HEK-CNG parental=–
COc1ccc(OCc2cc(=O)c3ccc4c(c3o2)C=CC(C)(C)O4)cc1OC,–,–,–,·,–,·,·,·,·,
C=CCn1c(C)cc(C(=O)COc2ccc(C)nc2[N+](=O)[O-])c1C,71.4,–,39.6,–,–,71.1,–,–,–,
COC(=O)[C@]12C[C@H](CC(=O)N3CCN(C(=O)C4CC4)CC3)C(=O)N(Cc3ccco3)C1=C[C@H](C(C)C)O[C@@H]2C1CC1,·,·,–,·,–,·,·,·,·,
O=C(CNc1cccc(S(=O)(=O)N2CCCC2)c1)Nc1ccc(C(F)(F)F)cc1,–,–,40.4,–,–,–,–,–,–,
CCCCCCCCCC[n+]1cccc2c3ccccc3ccc21,95.7,49.8,82.9,·,–,99.6,93.6,19.6,81.6,GalR3 conf=50.6;HEK-CNG parental=8.2
CCOC(=O)C1CCCN(S(=O)(=O)c2ccc(S(=O)(=O)N(CC)CC)cc2)C1 (centres undefined),84,92,68,–,–,97,89,–,66,
Cc1cc(C)n2nc(C(=O)NCc3ccccc3)nc2n1,–,·,–,–,–,·,·,·,·,GalR3 conf=–;HEK-CNG parental=–

# Screening results from PubChem.
